Experimental data from ChEMBL document CHEMBL1641478, “Structural and biochemical study on the inhibitory activity of derivatives of 5-nitro-furan-2-carboxylic acid for RNase H function of HIV-1 reverse transcriptase” (Bioorg Med Chem, 2011).

Assays:
[1] = Cytotoxicity against human 293T cells after 3 days by MTT assay; assay type: cell-based, HEK-293T; settings: for CC50 at 72 h: 293T cells; for CC50: hek-293t, 72 h
How it was run: (§1)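 Cells in RPMI-1640 with 10% FBS: MT-4 seeded at 4 × 10⁵/mL, 293T at 2 × 10⁵/mL. Compound final concentrations 100, 50, 25 and 12.5 µM, 1% DMSO final, plus an untreated control. Incubated 3 days at 37 °C in 5% CO₂. MTT added for 1 h, then solubilized overnight at 4 °C and read at OD570/690. CC50 derived only when viability fell below 50% at 100 µM.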

[2] = (§2) Cytotoxicity against human MT4 cells after 3 days by MTT assay; assay type: cell-based; settings: MT4 cells; how it was run: as §1
[3] = biological target: Human immunodeficiency virus type 1 reverse transcriptase (Human immunodeficiency virus 1, UniProt Q72547); assay: Inhibition RNase H activity of HIV1 reverse transcriptase expressed in Escherichia coli stain BL21(DE3)pLysS
How it was run: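 His-tagged p66/p51 RT expressed in E. coli BL21(DE3)pLysS with 1 mM IPTG for 3 h. Substrate: 18-mer RNA labelled with 3′-FAM, annealed to complementary DNA carrying a 5′-BHQ quencher. Reaction used 100 ng RT at 37 °C, with cleavage followed in real time by fluorescence at 488 nm every 150 s. IC50 taken as the concentration halving the cleavage rate relative to control.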

[4] = system: MT4; assay: as §2; assay type: cell-based; settings: mt4, 72 h; how it was run: as §1

SMILES | CC50 at 72 h [1] | CC50 at 72 h [2] | IC50 [3] | CC50 [1] | CC50 [4]
CC(C)(C)N(Cc1cccc(C(F)(F)F)c1)C(=O)COC(=O)c1ccc([N+](=O)[O-])o1 | 68 µM | > 100 µM | 8.5 µM | – | –
CC(C)(C)NC(=O)COC(=O)c1ccno1 | – | – | > 50 µM | – | –
CC(C)(C)N(Cc1ccc(C(F)(F)F)cc1)C(=O)COC(=O)c1ccc([N+](=O)[O-])o1 | 36 µM | 71 µM | 8 µM | – | –
CC(=O)COC(=O)c1ccc([N+](=O)[O-])s1 | – | – | 9.5 µM | – | –
CC(=O)Oc1ccc(CN(C(=O)COC(=O)c2ccc([N+](=O)[O-])o2)C(C)(C)C)cc1 | > 100 µM | > 100 µM | 8.7 µM | – | –
O=C(COC(=O)c1ccc([N+](=O)[O-])o1)NCC1CCCO1 (stereo not given) | > 100 µM | > 100 µM | 4.2 µM | – | –
O=C(COC(=O)c1ccc([N+](=O)[O-])o1)NC1CCc2ccccc21 (stereo not given) | > 100 µM | > 100 µM | 6.1 µM | – | –
CCOC(=O)[C@H](C)NC(=O)c1ccc([N+](=O)[O-])o1 | – | – | > 50 µM | – | –
O=C(OCC(=O)N(Cc1ccc(O)cc1)CC1CCCO1)c1ccc([N+](=O)[O-])o1 (stereo not given) | > 100 µM | > 100 µM | 5 µM | – | –
CC(C)(C)NC(=O)COC(=O)c1ccc(-c2ccc([N+](=O)[O-])cc2)o1 | – | – | > 50 µM | – | –
CC(C)OC(=O)COC(=O)c1ccc([N+](=O)[O-])o1 | > 100 µM | > 100 µM | 13.2 µM | – | –
CC(C)(C)NC(=O)COC(=O)c1ccc(-c2ccccc2[N+](=O)[O-])o1 | – | – | > 50 µM | – | –
CC(C)(C)NC(=O)COC(=O)c1ccc([N+](=O)[O-])o1 | > 100 µM | > 100 µM | 18 µM | – | –
CC(C)(C)C(=O)COC(=O)c1ccc([N+](=O)[O-])o1 | > 100 µM | > 100 µM | 21.9 µM | – | –
CC(C)(C)N(Cc1cccc([N+](=O)[O-])c1)C(=O)COC(=O)c1ccc([N+](=O)[O-])o1 | 78 µM | > 100 µM | 9.8 µM | – | –
CC(C)(NC(=O)COC(=O)c1ccc([N+](=O)[O-])o1)c1ccccc1 | > 100 µM | > 100 µM | 8.2 µM | – | –
O=C(OCC(=O)N(Cc1ccccc1)CC1CCCO1)c1ccc([N+](=O)[O-])o1 (stereo not given) | > 100 µM | > 100 µM | 7.7 µM | – | –
CCOC(=O)[C@@H](NC(=O)c1ccc([N+](=O)[O-])o1)c1ccccc1 | – | – | > 50 µM | – | –
CC(C)(C)NC(=O)COC(=O)c1ccc(-c2cccc([N+](=O)[O-])c2)o1 | – | – | > 50 µM | – | –
CC(C)(C)N(Cc1c(F)c(F)c(F)c(F)c1F)C(=O)COC(=O)c1ccc([N+](=O)[O-])o1 | 83 µM | > 100 µM | 6.8 µM | – | –
CC(C)(C)NC(=O)COC(=O)c1cccc([N+](=O)[O-])c1 | – | – | > 50 µM | – | –
CC(C)(C)NC(=O)COC(=O)c1ccc([N+](=O)[O-])cc1 | – | – | > 50 µM | – | –
CCC(C)(C)NC(=O)COC(=O)c1ccc([N+](=O)[O-])o1 | > 100 µM | > 100 µM | 5.8 µM | – | –
CC(C)(C)C(=O)COC(=O)c1ccc([N+](=O)[O-])s1 | – | – | 5.7 µM | – | –
CC(C)(Cc1ccccc1)NC(=O)COC(=O)c1ccc([N+](=O)[O-])o1 | > 100 µM | > 100 µM | 4.3 µM | – | –
COc1ccc(CN(C(=O)COC(=O)c2ccc([N+](=O)[O-])o2)C(C)(C)C)cc1 | > 100 µM | > 100 µM | 7.5 µM | – | –
CCC(C)(C)N(Cc1ccc([N+](=O)[O-])cc1)C(=O)COC(=O)c1ccc([N+](=O)[O-])s1 | – | – | 33.5 µM | – | –

SMILES | CC50 at 72 h [1] | CC50 at 72 h [2] | IC50 [3] | CC50 [1] | CC50 [4]
CC(C)(C)N(Cc1ccc([N+](=O)[O-])cc1)C(=O)COC(=O)c1ccc([N+](=O)[O-])o1 | > 100 µM | > 100 µM | 6.9 µM | – | –
CCC(C)(C)N(Cc1cccc([N+](=O)[O-])c1)C(=O)COC(=O)c1ccc([N+](=O)[O-])s1 | – | – | 25.8 µM | – | –
CCC(C)(C)NC(=O)COC(=O)c1ccc([N+](=O)[O-])s1 | – | – | 5.8 µM | – | –
CC(C)(C)N(Cc1ccccc1)C(=O)COC(=O)c1ccco1 | – | – | > 50 µM | – | –
CC(=O)COC(=O)c1ccc([N+](=O)[O-])o1 | > 100 µM | > 100 µM | 7.1 µM | – | –
CC(C)(C)NC(=O)COC(=O)c1ccccc1[N+](=O)[O-] | – | – | > 50 µM | – | –
CC(C)(C)NC(=O)COC(=O)c1ccc(Br)o1 | – | – | > 50 µM | – | –
CC(C)(C)N(Cc1ccccc1)C(=O)COC(=O)c1ccc([N+](=O)[O-])o1 | > 100 µM | > 100 µM | 0.9 µM | – | –
CC(C)(C)N(Cc1ccccc1)C(=O)COC(=O)c1cc([N+](=O)[O-])cc([N+](=O)[O-])c1 | – | – | > 50 µM | – | –
CC(C)(C)N(CCCc1ccccc1)C(=O)COC(=O)c1ccc([N+](=O)[O-])o1 | – | – | > 50 µM | Not Active | Not Active
CCOC(=O)[C@H](CC(C)C)NC(=O)c1ccc([N+](=O)[O-])o1 | – | – | > 50 µM | – | –
CC(C)(C)N(Cc1ccccc1C(F)(F)F)C(=O)COC(=O)c1ccc([N+](=O)[O-])o1 | 65 µM | 95 µM | 9 µM | – | –
CC(C)(C)NC(=O)COC(=O)c1ccc(C(=O)c2ccccc2)o1 | – | – | > 50 µM | – | –
CCOC(=O)[C@H](Cc1ccccc1)NC(=O)c1ccc([N+](=O)[O-])o1 | – | – | > 50 µM | – | –
O=C(COC(=O)c1ccc([N+](=O)[O-])o1)NC1CCCc2ccccc21 (stereo not given) | > 100 µM | > 100 µM | 4.3 µM | – | –
CN(OC(=O)c1ccc([N+](=O)[O-])o1)C(=O)c1ccc([N+](=O)[O-])o1 | > 100 µM | 86 µM | 2.7 µM | – | –
CC(C)(C)N(Cc1ccc(OCc2ccccc2)cc1)C(=O)COC(=O)c1ccc([N+](=O)[O-])o1 | – | – | > 50 µM | Not Active | Not Active
CC(C)(C)N(CCc1ccccc1)C(=O)COC(=O)c1ccc([N+](=O)[O-])o1 | 67 µM | > 100 µM | 14.2 µM | – | –
O=C(COC(=O)c1ccc([N+](=O)[O-])o1)NC1Cc2ccccc2C1 | > 100 µM | > 100 µM | 5.5 µM | – | –
COC(=O)CNC(=O)c1ccc([N+](=O)[O-])o1 | – | – | > 50 µM | – | –
CCOC(=O)[C@H](Cc1ccc(O)cc1)NC(=O)c1ccc([N+](=O)[O-])o1 | – | – | > 50 µM | – | –
O=C(OCCc1ccc([N+](=O)[O-])cc1)c1ccc([N+](=O)[O-])o1 | 36 µM | 28 µM | 2.1 µM | – | –
CC(=O)Oc1ccccc1CN(C(=O)COC(=O)c1ccc([N+](=O)[O-])o1)C(C)(C)C | > 100 µM | > 100 µM | 12.8 µM | – | –
CC(C)(C)N(Cc1ccc(F)cc1)C(=O)COC(=O)c1ccc([N+](=O)[O-])o1 | > 100 µM | > 100 µM | 8.5 µM | – | –
CC(C)(C)NC(=O)COC(=O)c1ccc([N+](=O)[O-])s1 | > 100 µM | > 100 µM | 2.8 µM | – | –
CC(C)(C)N(CCC(=O)c1ccccc1)C(=O)COC(=O)c1ccc([N+](=O)[O-])o1 | – | – | > 50 µM | Not Active | Not Active
